Assay results as given in ChEMBL document CHEMBL4428055 (J Med Chem, 2016).
Blank lines part the entries; values can stand above or below the compound they belong to. Activity calls are given as the source filed them. The calls are words filed in the database; no cut-off is given here.

Tests used:
[1] = biological target: T1, Aldo-keto reductase family 1 member C3 (Homo sapiens, UniProt P42330); assay: Inhibition of human recombinant AKR1C3 using S-tetralol as substrate assessed as reduction in NADP+-dependent S-tetralol oxidation preincubated for 10 mins followed by protein addition by fluorometric assay
T1 sequence (P42330 whole entry): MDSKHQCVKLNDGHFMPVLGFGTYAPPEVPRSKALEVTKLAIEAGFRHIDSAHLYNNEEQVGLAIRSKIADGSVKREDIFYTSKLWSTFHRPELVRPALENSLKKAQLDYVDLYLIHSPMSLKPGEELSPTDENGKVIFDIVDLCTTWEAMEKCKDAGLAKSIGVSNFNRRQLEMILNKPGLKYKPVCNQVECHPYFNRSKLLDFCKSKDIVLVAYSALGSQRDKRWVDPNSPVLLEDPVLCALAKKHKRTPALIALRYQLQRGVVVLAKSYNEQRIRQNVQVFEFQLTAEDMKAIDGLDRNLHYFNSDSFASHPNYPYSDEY

[2] = biological target: T2, Aldo-keto reductase family 1 member C2 (Homo sapiens, UniProt P52895); assay: Inhibition of human recombinant AKR1C2 using S-tetralol as substrate assessed as reduction in NADP+-dependent S-tetralol oxidation preincubated for 10 mins followed by protein addition by fluorometric assay
T2 sequence (P52895 whole entry): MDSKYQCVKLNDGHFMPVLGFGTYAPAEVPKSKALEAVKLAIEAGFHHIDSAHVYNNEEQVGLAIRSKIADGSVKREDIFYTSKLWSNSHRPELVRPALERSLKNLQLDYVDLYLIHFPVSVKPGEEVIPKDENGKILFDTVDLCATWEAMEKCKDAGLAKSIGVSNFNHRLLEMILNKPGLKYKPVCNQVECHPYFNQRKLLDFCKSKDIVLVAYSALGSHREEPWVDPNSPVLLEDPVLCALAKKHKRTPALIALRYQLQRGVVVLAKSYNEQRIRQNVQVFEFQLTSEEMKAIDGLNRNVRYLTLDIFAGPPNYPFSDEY

[3] = biological target: T3, Prostaglandin G/H synthase 1 (Ovis aries) (UniProt P05979); conditions: 100 uM
T3 sequence (whole entry): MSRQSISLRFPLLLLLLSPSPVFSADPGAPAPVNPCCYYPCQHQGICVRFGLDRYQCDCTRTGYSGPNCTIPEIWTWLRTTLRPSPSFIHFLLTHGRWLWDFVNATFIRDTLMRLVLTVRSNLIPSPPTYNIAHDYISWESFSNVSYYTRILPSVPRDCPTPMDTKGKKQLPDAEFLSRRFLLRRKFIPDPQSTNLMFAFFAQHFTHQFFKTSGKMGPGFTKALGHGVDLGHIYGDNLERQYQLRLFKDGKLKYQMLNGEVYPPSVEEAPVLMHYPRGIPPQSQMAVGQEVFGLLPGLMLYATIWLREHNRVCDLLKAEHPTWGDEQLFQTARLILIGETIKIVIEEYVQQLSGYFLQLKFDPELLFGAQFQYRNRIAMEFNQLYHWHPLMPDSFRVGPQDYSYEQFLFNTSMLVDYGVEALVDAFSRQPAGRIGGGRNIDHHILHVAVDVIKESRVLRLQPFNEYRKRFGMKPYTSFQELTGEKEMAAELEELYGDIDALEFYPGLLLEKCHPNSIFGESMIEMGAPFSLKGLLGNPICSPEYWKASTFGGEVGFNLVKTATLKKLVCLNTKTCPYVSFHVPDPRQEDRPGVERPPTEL

[4] = biological target: T4, Prostaglandin G/H synthase 2 (Homo sapiens, UniProt P35354); assay: Inhibition of COX2 (unknown origin) using arachidonic acid as substrate assessed as […] by measuring TMPD oxidation preincubated for 5 mins followed by substrate/TMPD addition measured for 5 mins by colorimetric assay
T4 sequence (P35354 whole entry): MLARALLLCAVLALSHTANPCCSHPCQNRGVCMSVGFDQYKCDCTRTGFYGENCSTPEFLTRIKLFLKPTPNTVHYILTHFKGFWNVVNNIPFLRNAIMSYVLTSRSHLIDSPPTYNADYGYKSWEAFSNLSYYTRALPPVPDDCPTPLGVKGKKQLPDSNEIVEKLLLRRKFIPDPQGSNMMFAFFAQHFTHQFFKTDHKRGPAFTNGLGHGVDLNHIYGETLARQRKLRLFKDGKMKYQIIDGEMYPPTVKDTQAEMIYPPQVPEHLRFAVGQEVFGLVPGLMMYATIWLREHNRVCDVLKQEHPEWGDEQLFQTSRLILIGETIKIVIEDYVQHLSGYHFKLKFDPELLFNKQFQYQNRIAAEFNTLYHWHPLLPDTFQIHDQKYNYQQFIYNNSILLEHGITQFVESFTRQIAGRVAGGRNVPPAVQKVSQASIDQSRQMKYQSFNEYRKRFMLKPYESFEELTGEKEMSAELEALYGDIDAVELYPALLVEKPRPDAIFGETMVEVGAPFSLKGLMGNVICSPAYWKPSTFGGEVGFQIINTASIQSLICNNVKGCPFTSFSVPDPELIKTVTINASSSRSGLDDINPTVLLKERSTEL

[5] = biological target: T5, Androgen receptor (Homo sapiens) (UniProt P10275); assay: Effect on 5alpha-DHT-induced activation of AR (unknown origin) expressed in human HeLa13 cells at 10 uM incubated for 20 hrs by luciferase reporter gene assay; type: cell-based
T5 sequence (whole entry): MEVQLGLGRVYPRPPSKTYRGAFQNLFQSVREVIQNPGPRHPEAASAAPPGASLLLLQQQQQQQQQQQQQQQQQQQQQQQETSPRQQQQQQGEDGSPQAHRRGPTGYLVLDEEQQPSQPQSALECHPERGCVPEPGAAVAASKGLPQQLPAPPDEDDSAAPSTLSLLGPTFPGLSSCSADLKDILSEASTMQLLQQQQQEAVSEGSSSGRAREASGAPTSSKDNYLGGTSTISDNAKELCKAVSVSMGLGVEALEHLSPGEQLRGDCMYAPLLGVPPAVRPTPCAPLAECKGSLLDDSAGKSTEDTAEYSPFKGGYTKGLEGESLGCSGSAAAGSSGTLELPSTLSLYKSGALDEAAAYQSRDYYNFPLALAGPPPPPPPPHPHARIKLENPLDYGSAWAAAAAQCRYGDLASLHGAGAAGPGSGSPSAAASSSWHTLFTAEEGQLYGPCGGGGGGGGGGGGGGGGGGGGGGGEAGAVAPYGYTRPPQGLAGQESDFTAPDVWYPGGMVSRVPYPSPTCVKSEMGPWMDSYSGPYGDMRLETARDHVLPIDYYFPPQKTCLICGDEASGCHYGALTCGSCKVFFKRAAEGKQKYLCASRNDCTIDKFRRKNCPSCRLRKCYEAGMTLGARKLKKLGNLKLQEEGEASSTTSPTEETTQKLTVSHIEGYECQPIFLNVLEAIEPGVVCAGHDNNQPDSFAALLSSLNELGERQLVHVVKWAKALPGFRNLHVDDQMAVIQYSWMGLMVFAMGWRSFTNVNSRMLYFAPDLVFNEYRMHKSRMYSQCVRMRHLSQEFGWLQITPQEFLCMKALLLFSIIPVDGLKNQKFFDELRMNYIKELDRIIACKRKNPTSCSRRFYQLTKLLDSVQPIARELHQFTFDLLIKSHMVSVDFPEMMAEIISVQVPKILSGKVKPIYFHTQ
Summary of the method: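 HeLa13 cells stably carrying AR and an androgen-response-element luciferase reporter were grown 48 h in phenol-red-free medium with 5% charcoal-stripped FBS. They were plated for 6–7 h, then given fresh medium with 5α-DHT (1 nM in methods; increasing concentrations also tested) plus inhibitor. Luciferase was read after 20 h, as fold induction over untreated cells.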

[6] = biological target: T6, Prostaglandin G/H synthase 1 (Ovis aries, UniProt P05979); assay: Inhibition of COX1 in ram seminal vesicles using arachidonic acid as substrate assessed as reduction in […] by measuring TMPD oxidation preincubated for 5 mins followed by substrate/TMPD addition measured for 5 mins by colorimetric assay
T6 sequence (P05979 whole entry): T3 sequence (whole entry)

[7] = biological target: T7, Prostaglandin G/H synthase 2 (Homo sapiens) (UniProt P35354); assay: Inhibition of COX2 (unknown origin) using arachidonic acid as substrate assessed as reduction in […] by measuring TMPD oxidation at 10 uM preincubated for 5 mins followed by substrate/TMPD addition measured for 5 mins by colorimetric assay
T7 sequence (whole entry): T4 sequence (P35354 whole entry)

SMILES: CSc1ccc2cc([C@H](C)C(=O)O)ccc2c1
IC50 [1]: 70 nM | IC50 [2]: 1350 nM

SMILES: COc1ccc2cc([C@@H](C)C(=O)O)ccc2c1
inhibition [3]: < 20% | IC50 ([4]; read-out: IC50): > 25000 nM | IC50 [2]: 2750 nM

Activity [5]: inactive | IC50 [4]: Not Active
SMILES: CC[C@@H](C(=O)O)c1ccc2cc(OC)ccc2c1

SMILES: CC[C@H](C(=O)O)c1ccc2cc(OC)ccc2c1
IC50 [1]: 120 nM | IC50 [6]: 1930 nM | IC50 [4]: Not Active | IC50 [2]: 1720 nM

SMILES: CCC(C(=O)O)c1ccc2cc(OC)ccc2c1 (racemic)
IC50 [1]: 120 nM | inhibition [7]: inactive | IC50 [2]: 7600 nM

SMILES: CCc1ccc2cc(C(C)C(=O)O)ccc2c1 (racemic)
IC50 [1]: 120 nM | IC50 [2]: 1900 nM

SMILES: CCC(C(=O)NS(C)(=O)=O)c1ccc2cc(OC)ccc2c1 (racemic)
IC50 [1]: 6000 nM | IC50 [2]: 34000 nM

SMILES: CCOc1ccc2cc(C(C)C(=O)O)ccc2c1 (racemic)
IC50 [1]: 100 nM | IC50 [2]: 2400 nM

SMILES: CSc1ccc2cc(C(C)C(=O)O)ccc2c1 (racemic)
IC50 [1]: 60 nM | IC50 [2]: 1500 nM

SMILES: COc1ccc2cc([C@H](C)C(=O)O)ccc2c1 [NAPROXEN]
IC50 ([4]; read-out: IC50): 900 nM
